Experimental findings from ChEMBL document CHEMBL2396525, “Synthesis and anti-HCMV activity of 1-[ω-(phenoxy)alkyl]uracil derivatives and analogues thereof” (Bioorg Med Chem, 2013) are described below.

One may read the EC50 as the concentration at which the effect is half-maximal. What is called CC50 is the concentration giving 50% cytotoxicity. Higher therefore signals better tolerance by the cells.

For one data set, the system named is Vaccinia virus. The experiment in a line: Antiviral activity against Vaccinia virus Lederle. The format is functional, organism-based. The following applies: Orthopoxvirus vaccinia.
Data set [1] concerns Influenza A virus. The experiment in a line: Antiviral activity against Influenza virus A virus H1N1. The format is functional, organism-based. The method in brief: (§1)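 The assay was a cell-based cytopathicity inhibition test on confluent monolayers with serial compound dilutions. EC50 was the concentration that reduced virus-induced cytopathicity by 50%.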
The next data set relates to Feline coronavirus. The data set is described as follows: Antiviral activity against Feline coronavirus. The format is functional, organism-based.
In another data set the test system is Punta Toro virus. The experiment in a line: Antiviral activity against Punta Toro virus. It is filed as functional, organism-based. The gist of the method:
(§2)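 Confluent HEL, Vero, HeLa or MDCK cell cultures were inoculated with 100 CCID50 of virus alongside varying compound concentrations. Cytopathicity was scored when it reached completion in untreated virus controls. EC50 is the concentration that reduces virus-induced cytopathogenicity by 50%.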

Data set [2] deals with Vesicular stomatitis virus. The data set is described as follows: Antiviral activity against Vesicular stomatitis virus. It is filed as functional, organism-based.
The next data set concerns Coxsackievirus B4. The data set is described as follows: Antiviral activity against Coxsackie B4 virus. The format is functional, organism-based. The method in brief: as §2
Data set [3] relates to Respiratory syncytial virus. The data set is described as follows: Antiviral activity against Respiratory syncytial virus Long. The format is functional, organism-based. The method in brief: as §2
Another data set relates to Sindbis virus. The experiment in a line: Antiviral activity against Sindbis virus. It is filed as functional, organism-based. The method in brief:
as §2

Another data set has as its system Influenza B virus. The experiment in a line: Antiviral activity against Influenza B virus. It is filed as functional, organism-based. The gist of the method:
as §1

Data set [4] is described as follows: Cytotoxicity against HEL assessed as minimum cytotoxic concentration required to cause microscopically detectable alteration in cell morphology. The format is cell-based. The following applies: human, HEL cells.
Data set [5] deals with Human betaherpesvirus 5. The experiment in a line: Antiviral actiivty against Human herpesvirus 5 AD169 infected in HEL assessed as reduction of virus-induced plaque formation. The conditions noted are these: Human betaherpesvirus 5, AD169. The format is functional, organism-based. The method in brief: (§3)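 HCMV strains AD-169 and Davis were tested on confluent human embryonic lung fibroblast monolayers infected with 100 PFU in the presence of serial compound concentrations. Plaques were counted once formation was complete in untreated infected controls. EC50 is the concentration that cuts plaque formation by 50%.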

The subject of data set [6] is Mammalian orthoreovirus 1. The experiment in a line: Antiviral activity against Reovirus-1. It is filed as functional, organism-based. The method in brief:
as §2

The subject of data set [7] is Human alphaherpesvirus 3. The data set is described as follows: Antiviral activity against Varicella-zoster virus YS. It is filed as functional, organism-based. The method in brief:
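VZV was assayed by plaque formation. Confluent cell cultures received 10 or 100 PFU with varying compound concentrations, and plaques were recorded once complete in untreated infected controls. EC50 is the concentration that reduces plaque formation by 50%.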

In data set [8] the test system is Human immunodeficiency virus 1. The data set is described as follows: Antiviral activity against HIV1 3B infected in human CEM cells assessed as inhibition of virus-induced giant cell formation after 4 to 5 days. The format is functional, organism-based. The following applies: CCRF-CEM. The gist of the method:
(§4)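 CEM cells at about 3 × 10^5 cells/mL were infected with 100 CCID50 of HIV per mL, with compound dilutions present. They were incubated 4–5 days at 37 °C in humidified CO2, and syncytia were scored microscopically. EC50 is the concentration that inhibits giant cell formation by 50%.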

In data set [9] the test system is Human alphaherpesvirus 2. The experiment in a line: Antiviral activity against Herpes simplex virus type 2 Lyons. It is filed as functional, organism-based. The method in brief: as §2
Data set [10] has as its system Human alphaherpesvirus 3. The experiment in a line: Antiviral activity against Varicella-zoster virus OKA. The following applies: strain Oka vaccine. The format is functional. The gist of the method: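 Confluent cell monolayers were infected with 10 or 100 PFU of VZV in the presence of serial compound dilutions. Plaque formation was recorded once untreated infected controls reached completion. EC50 was the concentration that reduced plaque formation by 50%.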

The subject of data set [11] is Influenza A virus. The experiment in a line: Antiviral activity against Influenza virus A virus H3N2. The format is functional, organism-based. The gist of the method: as §1
Data set [12] deals with Human betaherpesvirus 5. The experiment in a line: Antiviral actiivty against Human herpesvirus 5 Davis infected in HEL assessed as reduction of virus-induced plaque formation. It is filed as functional, organism-based. The following applies: Human betaherpesvirus 5, Davis. The gist of the method: as §3
In a further data set the test system is Human respirovirus 3. The data set is described as follows: Antiviral activity against Parainfluenza virus 3. It is filed as functional, organism-based. The method in brief: as §2
A further data set relates to HEL. The experiment in a line: Cytotoxicity against HEL. The format is cell-based. The conditions noted are these: human.
Data set [13] concerns Human immunodeficiency virus 2. The experiment in a line: Antiviral activity against HIV2 ROD infected in human CEM cells assessed as inhibition of virus-induced giant cell formation after 4 to 5 days. It is filed as functional, organism-based. The following applies: ISOLATE ROD, CCRF-CEM. The method in brief: as §4
Data set [14] relates to Human alphaherpesvirus 1. The data set is described as follows: Antiviral activity against Herpes simplex virus type 1 KOS. The format is functional, organism-based. The gist of the method: as §2
The subject of data set [15] is Human alphaherpesvirus 2. The data set is described as follows: Antiviral activity against Herpes simplex virus type 2 G. It is filed as functional, organism-based. The conditions noted are these: strain G. The gist of the method: as §2
The test system of data set [16] is Human alphaherpesvirus 1. The experiment in a line: Antiviral activity against thymidine kinase deficient acyclovir-resistant Herpes simplex virus type 1 KOS. The format is functional, organism-based.

Calls of active or inactive are those of the source. The rule behind the calls is not given here.

With `O=c1[nH]c(=O)n(CCCCCOc2ccc(Br)cc2)cc1I`, the result (in the data set on Vaccinia virus; with Influenza A virus [1]; in the data set with Feline coronavirus; in the data set on Punta Toro virus; in data set [2]; with Coxsackievirus B4) was inactive. The outcome (in data set [3]; with Sindbis virus; with Influenza B virus; in data set [6]; in the data set with Human alphaherpesvirus 3 [7]; in data set [8]) was inactive. The result (in the data set on Human alphaherpesvirus 2 [9]; in the data set with Human alphaherpesvirus 3 [10]; in the data set with Influenza A virus [11]; with Human respirovirus 3; in data set [13]; with Human alphaherpesvirus 1 [14]) was inactive. In addition, the outcome in the data set with Human alphaherpesvirus 2 [15] and in the data set on Human alphaherpesvirus 1 [16] was inactive. In data set [4], the MCC was at least 100 µM. Also, the half-maximal effective concentration (EC50) with Human betaherpesvirus 5 [5] was found to be 13 µM; in the data set with Human betaherpesvirus 5 [12], 20 µM. This molecule also came in with a CC50 with HEL above 100 µM.
Take `O=c1ccn(CCCCCOc2ccc(Br)cc2)c(=O)[nH]1`: the result (with Vaccinia virus; in the data set with Influenza A virus [1]; in the data set on Feline coronavirus; with Punta Toro virus; in data set [2]; with Coxsackievirus B4) was inactive. In addition, the outcome (in [3]; in the data set with Sindbis virus; with Influenza B virus; in data set [6]; in the data set on Human alphaherpesvirus 3 [7]; in data set [8]) was inactive. Further, the result (in the data set on Human alphaherpesvirus 2 [9]; in the data set on Human alphaherpesvirus 3 [10]; in the data set with Influenza A virus [11]; in the data set with Human respirovirus 3; in data set [13]; in the data set with Human alphaherpesvirus 1 [14]) was inactive. Further, the outcome in the data set on Human alphaherpesvirus 2 [15] and in the data set with Human alphaherpesvirus 1 [16] was inactive. For the same molecule, the MCC in [4] was determined as 100 µM. The EC50 amounted to 9.4 µM in the data set with Human betaherpesvirus 5 [5] and 12 µM in the data set on Human betaherpesvirus 5 [12]. Also, the CC50 with HEL is above 100 µM.
As for `Cc1ccccc1OCCCCCn1ccc(=O)[nH]c1=O`, the result (in the data set on Vaccinia virus; in the data set on Influenza A virus [1]; with Feline coronavirus; in the data set with Punta Toro virus; in data set [2]; in the data set on Coxsackievirus B4) was inactive. Besides, the result (in data set [3]; with Sindbis virus; in the data set with Influenza B virus; in [6]; in the data set on Human alphaherpesvirus 3 [7]; in data set [8]) was inactive. The outcome (with Human alphaherpesvirus 2 [9]; in the data set on Human alphaherpesvirus 3 [10]; in the data set on Influenza A virus [11]; in the data set on Human respirovirus 3; in [13]; in the data set on Human alphaherpesvirus 1 [14]) was inactive. The result in the data set with Human alphaherpesvirus 2 [15] and with Human alphaherpesvirus 1 [16] was inactive. The MCC in data set [4] was above 100 µM. In addition, the EC50 in the data set with Human betaherpesvirus 5 [5] and in the data set with Human betaherpesvirus 5 [12] was above 100 µM throughout. Further, the CC50 in the data set with HEL is above 100 µM.
As to `Nc1ccc(OCCCCCn2ccc(=O)[nH]c2=O)cc1`, the outcome (in the data set on Vaccinia virus; in the data set with Influenza A virus [1]; in the data set with Feline coronavirus; in the data set with Punta Toro virus; in data set [2]; in the data set on Coxsackievirus B4) was inactive. Also, the outcome (in [3]; in the data set on Sindbis virus; in the data set on Influenza B virus; in data set [6]; in the data set with Human alphaherpesvirus 3 [7]; in data set [8]) was inactive. The result (with Human alphaherpesvirus 2 [9]; in the data set with Human alphaherpesvirus 3 [10]; with Influenza A virus [11]; in the data set with Human respirovirus 3; in data set [13]; in the data set with Human alphaherpesvirus 1 [14]) was inactive. Besides, the outcome with Human alphaherpesvirus 2 [15] and in the data set with Human alphaherpesvirus 1 [16] was inactive. Also, the MCC in data set [4] was above 100 µM. Besides, the EC50 in the data set on Human betaherpesvirus 5 [5] and in the data set with Human betaherpesvirus 5 [12] was 55 µM each time. The same molecule registered a CC50 in the data set with HEL above 100 µM.
As for `O=c1[nH]c(=O)n(CCCCCOc2ccc(Br)cc2)cc1Br`, the result (in the data set on Vaccinia virus; in the data set on Influenza A virus [1]; in the data set with Feline coronavirus; in the data set on Punta Toro virus; in [2]; in the data set on Coxsackievirus B4) was inactive. Also, the outcome (in [3]; in the data set with Sindbis virus; in the data set with Influenza B virus; in data set [6]; in the data set with Human alphaherpesvirus 3 [7]; in data set [8]) was inactive. In addition, the outcome (in the data set with Human alphaherpesvirus 2 [9]; with Human alphaherpesvirus 3 [10]; with Influenza A virus [11]; in the data set on Human respirovirus 3; in data set [13]; in the data set with Human alphaherpesvirus 1 [14]) was inactive. Further, the outcome with Human alphaherpesvirus 2 [15] and in the data set on Human alphaherpesvirus 1 [16] was inactive. Also, the MCC in [4] was above 100 µM. The EC50 in the data set with Human betaherpesvirus 5 [5] was 36 µM; with Human betaherpesvirus 5 [12], 67 µM. Moreover, the CC50 in the data set with HEL is above 100 µM.
As to `Cc1cccc(OCCCCCn2ccc(=O)[nH]c2=O)c1`, the result (in the data set on Vaccinia virus; in the data set with Influenza A virus [1]; in the data set with Feline coronavirus; with Punta Toro virus; in [2]; in the data set on Coxsackievirus B4) was inactive. Moreover, the result (in data set [3]; in the data set on Sindbis virus; in the data set with Influenza B virus; in [6]; in the data set on Human alphaherpesvirus 3 [7]; in data set [8]) was inactive. The outcome (in the data set with Human alphaherpesvirus 2 [9]; in the data set on Human alphaherpesvirus 3 [10]; in the data set with Influenza A virus [11]; in the data set with Human respirovirus 3; in data set [13]; in the data set on Human alphaherpesvirus 1 [14]) was inactive. The result with Human alphaherpesvirus 2 [15] and in the data set with Human alphaherpesvirus 1 [16] was inactive. Besides, the MCC in data set [4] is above 100 µM. For the same molecule, the results for the EC50 with Human betaherpesvirus 5 [5] and in the data set with Human betaherpesvirus 5 [12] were 45 µM and 55 µM, respectively. In the data set on HEL, this molecule returned a CC50 above 100 µM.
Take `CCCOC(=O)c1ccc(OCCCCCn2ccc(=O)[nH]c2=O)cc1`: the result (in the data set on Vaccinia virus; in the data set on Influenza A virus [1]; in the data set with Feline coronavirus; with Punta Toro virus; in data set [2]; in the data set with Coxsackievirus B4) was inactive. In addition, the result (in data set [3]; in the data set on Sindbis virus; in the data set with Influenza B virus; in data set [6]; in the data set on Human alphaherpesvirus 3 [7]; in [8]) was inactive. Also, the outcome (in the data set on Human alphaherpesvirus 2 [9]; in the data set with Human alphaherpesvirus 3 [10]; in the data set on Influenza A virus [11]; with Human respirovirus 3; in data set [13]; in the data set with Human alphaherpesvirus 1 [14]) was inactive. Moreover, the result with Human alphaherpesvirus 2 [15] and in the data set with Human alphaherpesvirus 1 [16] was inactive. Besides, the MCC in data set [4] was at least 100 µM. Moreover, the EC50 in the data set with Human betaherpesvirus 5 [5] and in the data set on Human betaherpesvirus 5 [12] was 45 µM throughout. Also, the CC50 with HEL is above 100 µM.
